From PubChem
Kir21 inh: Kir2.1 (mouse) channel inhibition | P35561 | HEK293-Kir2.1, FluxOR thallium flux fluorescence; hits give low values | B-score at 10 µM | actives 0.85% (n = 310,000);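 active = fluorescence ratio B-score at or below minus 3 SD of library scores, with starting-brightness B-score within 2 SD, cut at about -4.2 in these data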;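 note: channel flux triggered by added potassium and thallium sulfate stimulus; B-score of peak minus minimum fluorescence over baseline after thallium stimulus; more negative B-score means stronger Kir2.1 block with less thallium influx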
hERG rescue: hERG (human) protection from proarrhythmic block; Q12809; CHO-hERG, FluxOR thallium flux, dofetilide IC70 present; activation (rescue from dofetilide block), less the hit threshold, % at 10 µM; actives 0.51% (n = 310,000);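 active = activation above the mean of controls blocked by dofetilide plus 5 SD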;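 note: thallium influx through hERG after potassium depolarization seen as dye fluorescence rise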
KCNK9 inh: inhibitors of human KCNK9 two-pore domain potassium channel | Q9NPC2 | HEK293 KCNK9, FluxOR thallium flux fluorescence; hits give low values | B-score at 10 µM | actives 1.2% (n = 310,000) | AID 488922;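 active = ratio B-score over 3 SD below the library mean, with starting fluorescence within 5 SD of its mean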;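 note: negative B-score means less thallium flux so channel inhibition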
KCNK3 inh: human KCNK3 channel inhibition, primary screen; O14649; actives 0.84% (n = 340,000); B-score at 10 µM; CHO-KCNK3 thallium flux, FluxOR fluorescence; hits give low values;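 active = B-score under library mean minus 4 SD, starting fluorescence ratio at most library mean plus 5 SD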;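 note: more negative B-score means stronger inhibition of thallium flux through KCNK3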
Target sequence (O14649 whole entry, looked up): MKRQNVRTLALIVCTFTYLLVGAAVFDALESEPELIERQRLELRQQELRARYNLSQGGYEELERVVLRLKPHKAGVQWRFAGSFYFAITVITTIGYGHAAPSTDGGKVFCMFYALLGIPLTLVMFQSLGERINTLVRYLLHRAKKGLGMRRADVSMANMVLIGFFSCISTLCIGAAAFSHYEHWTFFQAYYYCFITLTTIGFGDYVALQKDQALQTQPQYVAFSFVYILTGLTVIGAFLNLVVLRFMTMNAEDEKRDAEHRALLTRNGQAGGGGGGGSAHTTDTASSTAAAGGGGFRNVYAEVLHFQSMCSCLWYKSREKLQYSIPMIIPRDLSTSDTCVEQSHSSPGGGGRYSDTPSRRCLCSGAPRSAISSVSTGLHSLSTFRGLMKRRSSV
KCNQ1 act: human KCNQ1 channel potentiation or activation; B-score at 10 µM; CHO-K1 KCNQ1, thallium flux FluxOR fluorescence; hits give high values; AID 2648; actives 0.35% (n = 310,000);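 active = fluorescence ratio B-score, a plate-corrected score, at least three library SD, with initial intensity B-score within 5 SD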
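System: Stable KCNQ1 CHO-K1 line | Incubation: 90 min dye loading and 20 min compound exposure, both at room temperature | Measure: Ratio B score | Medium: Assay buffer for compound exposure, DMSO matched across wells | Compound dosing: Single-concentration screen | Probe or stimulus: K+/Tl+ depolarizing stimulus | Measured by: Kinetic FluxOR fluorescence, 10 s baseline plus 110 s post-stimulus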
KCNQ1 block: human KCNQ1 channel inhibition; P51787; actives 1.3% (n = 310,000); B-score at 10 µM; CHO-K1 KCNQ1, FluxOR thallium flux fluorescence; hits give high values;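 active = compounds whose thallium flux B-score, printed positive for inhibition, exceeds three library SD while starting fluorescence stays within three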;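 note: channel opened by potassium depolarization with thallium stimulus after 20 min compound exposure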
Numbers without * were called inactive; i = inactive; . = no result given. Hits are enriched below; roughly 3.8% of the tested compounds scored in any of these assays.

SMILES | Kir21 inh | hERG rescue | KCNK9 inh | KCNK3 inh | KCNQ1 act | KCNQ1 block
CCC(C(=O)NCCc1ccc(OC)cc1OC)n1nc(C)n2c(cc3occc32)c1=O (stereo not drawn) | 1.6 | -8 | i | i | i | i
CC(C)(C)C(=O)Nc1cccc(S(=O)(=O)NC2=NCCC2)c1 | 0.43 | -5 | i | i | i | i
COCc1cc(C)nc(SCC(=O)c2ccc(O)c(O)c2)c1C#N | 0.15 | 5.7* | i | i | i | i
CCc1nc(SCC(=O)N2c3ccccc3Sc3ccccc32)c2ccccc2n1 | 0.05 | -6 | i | i | i | i
CC(C)CC(NC(=O)c1ccc(Cl)cc1)C(=O)OCC(=O)c1ccc2c(c1)NC(=O)CO2 (stereo not drawn) | -0.88 | -7 | i | i | 13* | i
CCN(CC(=O)Nc1ccccc1C(F)(F)F)C(=O)c1ccccc1OCc1ccc(F)cc1 | . | . | . | i | . | .
O=C(NCc1cccnc1)c1cccn2c(=O)c3sccc3nc12 | -0.61 | -8 | i | i | i | i
CCc1nn2cc(C(=O)c3cc(Cl)ccc3O)cnc2c1-c1ccc(F)cc1 | -0.43 | -10 | i | i | i | 8*
Cc1cccc(C)c1OCC1CNC(=O)O1 (stereo not drawn) | -0.44 | 6.5* | i | i | i | i
CCc1ccc2[nH]c(=O)c(CN(CCCN3CCOCC3)C(=O)Nc3ccc(Cl)cc3)cc2c1 | 0.18 | -23 | i | i | i | i
COc1ccc(CC(=O)NCc2ccc(Cl)cc2)cc1S(=O)(=O)N1CCOCC1 | . | . | . | i | . | .
O=S(=O)(NCCN1CCOCC1)c1cc(Cl)ccc1Cl | -0.7 | -1 | i | i | i | i
c1csc(CCNc2ncnc3sc4c(c23)CCC4)c1 | 0.77 | -18 | i | -8.7* | i | i
COc1ccccc1CCC(=O)OCC(=O)NC1CCCC1 | -1.2 | -11 | i | i | i | i
O=c1ccc(C(F)(F)F)cn1Cc1cc(=O)n2ccsc2n1 | 0.18 | 0 | i | i | i | i
CCn1c(COc2ccc(Cl)cc2)nnc1SCc1ccc(C#N)cc1 | -4.8* | -6 | i | i | i | i
CC(C)(c1ccccc1)c1ccc(OCCCN2CCNCC2)cc1 | -5.8* | -9 | i | i | i | i
CN(C)CCOc1ccc2c(c1)Sc1ccccc1CC2=O | -5.2* | -2 | i | i | i | i
COC(=O)[C@H](C)NC(=O)Nc1cc(Cl)ccc1C | 0.73 | 1 | i | i | 13* | i
CCc1ccc2[nH]c(=O)c(CN(CCCN3CCOCC3)C(=O)Nc3cccc(Cl)c3)cc2c1 | 0.65 | -26 | i | i | i | 6*
Cc1sc2ncnc(N3CCN(CCOc4ccc(Cl)cc4)CC3)c2c1C | 0.22 | -14 | i | -11* | i | 11*
Cc1nn(C)c2ncc(C(N)=O)c(Oc3ccc(Cl)cc3)c12 | 0.56 | -1 | i | i | i | i
CC1CCN(C(=O)COC(=O)C2CCN(S(=O)(=O)c3ccc4c(c3)OCCO4)CC2)CC1 | -0.53 | -9 | i | i | i | i
Cn1c2c(c(=O)c3ccccc31)CCC(C)(C)O2 | 2.8 | -9 | i | i | i | i
COc1ccc(Cl)cc1C(=O)Nc1ccc(NC(C)=O)cc1 | 0.04 | -2 | i | i | i | i
SMILES | Kir21 inh | hERG rescue | KCNK9 inh | KCNK3 inh | KCNQ1 act | KCNQ1 block
COc1cc(C2NC(=S)NC(C)=C2C(=O)c2ccccc2)ccc1O (stereo not drawn) | -0.67 | -11 | i | i | i | i
O=C(Nc1cccc([N+](=O)[O-])c1)c1ccc2ccccc2c1O | 0.18 | -18 | i | i | i | 6*
COc1cc(-c2csc(CCn3nc(C)cc3C)n2)cc(OC)c1OC | 1.5 | -13 | -6.7* | i | i | i
Cc1ccc(S(=O)(=O)Cc2cc(F)c([N+](=O)[O-])cc2[N+](=O)[O-])cc1 | -0.24 | -26 | i | -10* | i | i
COc1ccc(-c2n[nH]c(C(F)(F)F)c2-c2cc3ccccc3o2)c(O)c1 | 2 | -11 | i | i | i | 8*
COc1ccccc1CNS(=O)(=O)c1cc(C)ccc1OC | -5.6* | -7 | i | i | i | i
CCCCN(C)CC(O)Cn1cc(/C=C/C(=O)c2ccc(C)cc2)c2ccccc21 (stereo not drawn) | -5.2* | -25 | i | i | i | i
Cc1ccccc1OCCn1cnc2cc([N+](=O)[O-])ccc2c1=O | -1 | -21 | i | i | i | i
Cc1ccc(C(=O)NC(=S)NNC(=O)COc2ccc([N+](=O)[O-])cc2)cc1 | 1 | -8 | i | i | 8* | i
COc1ccc(NC(=O)C2C3C=CC4(O3)C2C(=O)N(CCN2CCCCC2C)C4C(=O)NC2CCCCC2)cc1 (stereo not drawn) | -0.56 | -12 | i | i | i | i
O=c1[nH]cc(-c2ccccc2)c(=O)[nH]1 | 0.03 | -2 | i | i | 12* | i
CCN1/C(=C/c2cc[n+](CCCS(=O)(=O)[O-])c3ccccc23)Sc2ccccc21 | 0 | -8 | i | i | i | i
O=C(Nc1ccc([N+](=O)[O-])cc1)Nc1cnccn1 | 0.93 | -16 | i | i | i | 12*
O=C(Nc1nccs1)c1cc(-c2ccccc2)nc2ccccc12 | 0.83 | -14 | -6.7* | i | i | i
COc1ccc2[nH]c(=O)c(CN(CCN3CCCC3)C(=O)Nc3ccccc3Cl)cc2c1 | 1.1 | -13 | i | i | i | i
CC(C)OC(=O)CN1C(=O)S/C(=C/c2ccc(N3CCCCC3)o2)C1=O | -4.8 | 0 | -7.8* | i | i | i
Cc1ccc(S(=O)(=O)Nc2ccc3nc(C)sc3c2)cc1 | 0.34 | -10 | i | i | i | i
COC(=O)N1C(=O)[C@@](Cc2ccccc2)(c2ccccc2)N1C(=O)OC | 0.67 | 5.4* | i | i | i | i
O=S1(=O)NC(CC2=CCCCC2)C2CCCCC2O1 (stereo not drawn) | -0.12 | -7 | i | i | i | i
COc1ccc(-c2cc(-c3nc4ccccn4c3NCc3ccccc3)ccc2OC)cc1 | . | . | . | -8.7* | . | .
CCOC(=O)/C(=N/Nc1ccccc1)N1CCCc2ccccc21 | 0.13 | -12 | i | i | i | i
